“And” between values parts separate entries of the source, which are not always exact repeats. Identical values can stand only once. “Also recorded” adds a separate entry of the source. Like-named read-outs stand apart in the source and are kept apart here.
What was measured:
[1] = system: macrophage inhibitory cytokine‐1 (MIC‐1) levels in serum; test: Serum MIC-1; format: in vivo, human
Procedure, shortened: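 Serum was drawn on cycle 1 day 1 before dosing and 6 h post dose, and on days 2, 8, 15 and 21, during oral QD dosing on days 1–21 at 60, 90 or 120 mg. MIC-1 (GDF-15) was quantified by quantitative sandwich ELISA for human GDF-15. Change from baseline was summarized by cohort using descriptive statistics.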

[2] = system: advanced solid tumors or lymphomas; conditions: cited from earlier work
solid tumors = test: Efficacy assessment by RECIST version 1.1; format: in vivo, human
Procedure, shortened: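 Adults with relapsed or refractory solid tumors took oral test compound (tosylate salt) QD on days 1–21 of 28-day cycles at 60, 90 or 120 mg. Response was assessed by RECIST 1.1 using CT and MRI every 8 weeks through cycle 8, then every 12 weeks. Minimum SD duration was 8 weeks after first dose. Summaries were descriptive over patients with efficacy data.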

[3] = Plasma pharmacokinetics of milademetan; format: in vivo, human; conditions: for AUC: AUCtau
[4] = system: human osteosarcoma xenografts; conditions: human osteosarcoma xenografts in nude mice; cited from earlier work
[5] = system: six human cancer cell lines; conditions: cited from earlier work
[6] = Day 21 of cycle 1, Cohort 2 (90 mg/d) (n = 9), oral QD, mean (SD)
[7] = human, plasma, po, 60 mg/d, Day 1 of cycle 1, Cohort 1 (60 mg/d) (n = 3), oral QD, mean (SD)
[8] = human, plasma, po, 60 mg/d, Day 21 of cycle 1, Cohort 1 (60 mg/d) (n = 2), oral QD, mean (SD)
[9] = human, plasma, po, 90 mg/d, Day 1 of cycle 1, Cohort 2 (90 mg/d) (n = 11), oral QD, mean (SD)

Question: With `CC1(C)CCC2(CC1)N[C@@H](C(=O)N[C@@H]1CC[C@@H](C(N)=O)OC1)[C@H](c1ccnc(Cl)c1F)[C@]21C(=O)Nc2cc(Cl)ccc21` [milademetan, Milademetan] as the compound, how does the “Increase of MIC-1 levels from baseline to day 21, mean (SD)” value (shortened to “Increase of MIC-1 levels … (SD)”) ([1]; 60-mg cohort) read?
Answer: 2175.7 (1677.40) pg/mL

Question: What about the “Increase of MIC-1 levels … (SD)” value ([1]; 90-mg cohort) of the same compound?
Answer: 9514.5 (6812.78) pg/mL

Question: And the “Increase of MIC-1 levels … (SD)” value ([1]; 120-mg cohort)?
Answer: 7930.5 (7636.72) pg/mL

Question: And the “Mean MIC-1 levels after administration” value ([1]; all cohorts)?
Answer: increased from baseline in all cohorts

Question: What about the “MTD in US phase I study” value ([2]; once-daily 21/28-day schedule) of the same compound?
Answer: 120 mg

Question: What about the “MTD in US phase I study” value ([2]; once-daily 28/28-day schedule) of the same compound?
Answer: 90 mg

Question: What about the “Complete or partial response” value (solid tumors; 16 patients) of the same compound?
Answer: No patients achieved complete or partial response

Question: And the Antitumor activity (solid tumors; Japanese patients with solid tumors)?
Answer: modest antitumor activity

Question: And the “Disease control rate, percentage of patients (95% CI)” value (solid tumors; Total (n = 16))?
Answer: 43.8%

Question: And the “Progressive disease, percentage of patients (95% CI)” value (solid tumors; Total (n = 16))?
Answer: 31.3%

Question: What about the “Stable disease, percentage of patients (95% CI)” value (solid tumors; Total (n = 16)) of the same compound?
Answer: 43.8%

Question: And the “PFS rate (95% CI)” value (solid tumors; at 3 months)?
Answer: 56.8%

Question: What about the “PFS rate (95% CI)” value (solid tumors; at 6, 9, and 12 months) of the same compound?
Answer: 35.5%

Question: And the “Patients with a PFS event” value (solid tumors; efficacy analysis set, 17 patients)?
Answer: Eight of the 17 patients

Question: And the “Median (minimum, maximum) PFS” value (solid tumors; including censored patients)?
Answer: 15.29 (0.1, 202.1) weeks and 15.3 (0.1+, 202.1+) weeks

Question: And the “Median (range) duration of stable disease” value (solid tumors; including censored patients)?
Answer: 55.4 (7.3‐202.1) weeks and 55.4 (7.3+, 202.1+) weeks

Question: What about the “PFS of one patient” value (solid tumors; one patient in the 60-mg cohort with SD as best response) of the same compound?
Answer: 202.1 weeks

Question: And the “Plasma concentration versus dose” value ([3]; 60 to 120 mg QD)?
Answer: increased in a dose‐dependent manner; also recorded: dose‐dependent increase

Question: What about the Ctrough ([3]; Day 21 of cycle 1, Cohort 1 (60 mg/d) (n = 2), oral QD, mean (SD)) of the same compound?
Answer: 192 (29.7) ng/mL

Question: And the Accumulation rate [3, 6]?
Answer: 1.65 (0.440)

Question: And the Ctrough [3, 6]?
Answer: 389 (234) ng/mL

Question: And the Ctrough ([3]; Day 21 of cycle 1, Cohort 3 (120 mg/d) (n = 1), oral QD, SD not calculated)?
Answer: 552 (NC) ng/mL

Question: What about the PK linearity ([3]; dose range of 60 to 120 mg/day) of the same compound?
Answer: linear PK

Question: What about the half-life ([3]; human, plasma, oral, Mean t1/2, day 1, across 60- to 120-mg cohorts) of the same compound?
Answer: 15.1 to 17.9 h

Question: And the half-life ([3]; human, plasma, oral, Mean t1/2, day 21, across 60- to 120-mg cohorts)?
Answer: 18.1 to 26.1 h

Question: And the Tmax ([3]; human, plasma, oral, Median Tmax, all cohorts)?
Answer: ~3 h

Question: What about the AUC(0-inf) ([3]; human, plasma, po, 60 mg/d) of the same compound?
Answer: 6320 ng·h/mL

Question: What about the AUC [3, 7] of the same compound?
Answer: 4250 ng·h/mL

Question: And the AUC [3, 8]?
Answer: 7390 ng·h/mL

Question: And the Cmax [3, 7]?
Answer: 429 ng/mL

Question: And the Cmax [3, 8]?
Answer: 625 ng/mL

Question: What about the Tmax ([3]; human, plasma, po, 60 mg/d, Tmax, Day 1 of cycle 1, Cohort 1 (60 mg/d) (n = 3), oral QD, median (minimum, maximum)) of the same compound?
Answer: 3 h

Question: And the Tmax ([3]; human, plasma, po, 60 mg/d, Tmax, Day 21 of cycle 1, Cohort 1 (60 mg/d) (n = 2), oral QD, median (minimum, maximum))?
Answer: 2.48 h

Question: And the half-life ([3]; human, plasma, po, 60 mg/d, t1/2, Day 1 of cycle 1, Cohort 1 (60 mg/d) (n = 3), oral QD, mean (SD))?
Answer: 15.1 h

Question: What about the half-life ([3]; human, plasma, po, 60 mg/d, t1/2, Day 21 of cycle 1, Cohort 1 (60 mg/d) (n = 2), oral QD, mean (SD)) of the same compound?
Answer: 18.1 h

Question: And the AUC [3, 9]?
Answer: 8380 ng·h/mL

Question: And the Cmax [3, 9]?
Answer: 692 ng/mL

Question: And the Cmax ([3]; human, plasma, po, 90 mg/d, Day 21 of cycle 1, Cohort 2 (90 mg/d) (n = 9), oral QD, mean (SD))?
Answer: 995 ng/mL

Question: And the Tmax ([3]; human, plasma, po, 90 mg/d, Tmax, Day 1 of cycle 1, Cohort 2 (90 mg/d) (n = 11), oral QD, median (minimum, maximum))?
Answer: 3 h

Question: And the Tmax ([3]; human, plasma, po, 90 mg/d, Tmax, Day 21 of cycle 1, Cohort 2 (90 mg/d) (n = 9), oral QD, median (minimum, maximum))?
Answer: 3.02 h

Question: What about the half-life ([3]; human, plasma, po, 90 mg/d, t1/2, Day 1 of cycle 1, Cohort 2 (90 mg/d) (n = 11), oral QD, mean (SD)) of the same compound?
Answer: 15.4 h

Question: And the half-life ([3]; human, plasma, po, 90 mg/d, t1/2, Day 21 of cycle 1, Cohort 2 (90 mg/d) (n = 9), oral QD, mean (SD))?
Answer: 20.9 h

Question: And the Cmax ([3]; human, plasma, po, 120 mg/d, Day 1 of cycle 1, Cohort 3 (120 mg/d) (n = 4), oral QD, mean (SD))?
Answer: 1140 ng/mL

Question: And the Tmax ([3]; human, plasma, po, 120 mg/d, Tmax, Day 1 of cycle 1, Cohort 3 (120 mg/d) (n = 4), oral QD, median (minimum, maximum))?
Answer: 3.01 h

Question: What about the Tmax ([3]; human, plasma, po, 120 mg/d, Tmax, Day 21 of cycle 1, Cohort 3 (120 mg/d) (n = 1), oral QD, median (minimum, maximum)) of the same compound?
Answer: 2.95 h

Question: What about the half-life ([3]; human, plasma, po, 120 mg/d, t1/2, Day 1 of cycle 1, Cohort 3 (120 mg/d) (n = 4), oral QD, mean (SD)) of the same compound?
Answer: 17.9 h

Question: What about the AUC(0-t) ([3]; human, plasma, po, 120 mg/day) of the same compound?
Answer: 25600 ng·h/mL

Question: What about the “Tumor growth of xenografts” value [4] of the same compound?
Answer: suppresses tumor growth

Question: And the “Growth of cancer cells harboring wild-type p53” value [5]?
Answer: inhibits the growth
